For assay [1], the target named is T1, DC-SIGN producing Raji cells (Homo sapiens, UniProt Q9NNX6).
T1 sequence (Q9NNX6 1-404): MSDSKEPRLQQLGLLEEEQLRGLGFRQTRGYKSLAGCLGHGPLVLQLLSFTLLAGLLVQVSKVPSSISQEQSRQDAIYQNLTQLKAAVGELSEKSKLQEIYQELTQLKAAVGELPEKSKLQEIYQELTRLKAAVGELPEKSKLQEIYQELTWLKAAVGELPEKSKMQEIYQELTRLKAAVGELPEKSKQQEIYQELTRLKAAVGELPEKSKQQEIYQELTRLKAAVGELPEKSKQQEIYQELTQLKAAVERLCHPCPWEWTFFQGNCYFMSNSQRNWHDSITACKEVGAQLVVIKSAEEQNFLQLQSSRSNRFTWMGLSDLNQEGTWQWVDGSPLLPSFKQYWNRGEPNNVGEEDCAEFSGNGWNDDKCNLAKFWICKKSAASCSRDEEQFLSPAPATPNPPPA
Nature of the assay: Flow cytometry assay of binding and uptake of fluorescent mannosylated probe. Particulars: competitor at 100 mM; Man-Fl-BSA probe. Type of assay: cell-based. The method in brief:
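Raji (Burkitt's lymphoma) cells stably transfected with a DC-SIGN expression vector. Surface DC-SIGN was checked with AZND1-PE antibody by microscopy and with DCN46-FITC by flow cytometry. Cells were exposed to fluorescent Man-Fl-BSA with or without test compound; ManNAc (100 mM) served as carbohydrate competitor. Percent inhibition was taken from the geometric mean fluorescence, normalized to cells without inhibitor.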
In general terms: Flow cytometry measures light scatter and fluorescence of single cells or particles in a stream.

The target of assay [2] is T2, extracellular domain of DC-SIGN (immobilized tetrameric DC-SIGN) (Homo sapiens, UniProt Q9NNX6).
T2 sequence (Q9NNX6 59-404 limits assumed): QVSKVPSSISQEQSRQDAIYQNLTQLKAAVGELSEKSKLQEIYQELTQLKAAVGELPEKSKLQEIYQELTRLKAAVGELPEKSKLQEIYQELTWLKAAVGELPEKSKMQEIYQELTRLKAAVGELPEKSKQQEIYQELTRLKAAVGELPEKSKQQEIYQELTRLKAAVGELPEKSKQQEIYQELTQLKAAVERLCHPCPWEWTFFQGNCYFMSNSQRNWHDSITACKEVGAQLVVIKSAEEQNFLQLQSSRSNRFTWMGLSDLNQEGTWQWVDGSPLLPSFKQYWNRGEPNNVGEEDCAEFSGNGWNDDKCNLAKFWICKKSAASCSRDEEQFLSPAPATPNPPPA
Type of assay: binding. Particulars: read-out: Kd of probe to immobilized tetrameric DC-SIGN.

pKd: −log10 of the molar value.

In the case of `CC(=O)N[C@@H]1C(O)O[C@H](CO)[C@@H](O)[C@@H]1O` (some centres unmarked) [ManNAc, N-acetylmannosamine], the “probe uptake by DC-SIGN-positive cells” value in assay [1] is on record as “significant decrease”.
As to “Man-Fl-BSA: fluorescent mannosylated glycoconjugate probe (fluorescein, mannose, BSA)”, in assay [2], the pKd is 2.70.

By pKd is commonly meant −log10 of the Kd, conventionally taken in molar units.

The record behind these values is paper PMC3359018 (Chemical science (Royal Society of Chemistry : 2010), 2011).
